Assay results published in BindingDB's records for doi:10.1021/jm030916r (Uppsala University, 2004).

Assays:
Thioredoxin reductase 3 [1] = molecular target: T1, Thioredoxin reductase 3 (Homo sapiens, UniProt Q86VQ6); test: Inhibition of thioredoxin reductase
T1 sequence (Q86VQ6 whole entry): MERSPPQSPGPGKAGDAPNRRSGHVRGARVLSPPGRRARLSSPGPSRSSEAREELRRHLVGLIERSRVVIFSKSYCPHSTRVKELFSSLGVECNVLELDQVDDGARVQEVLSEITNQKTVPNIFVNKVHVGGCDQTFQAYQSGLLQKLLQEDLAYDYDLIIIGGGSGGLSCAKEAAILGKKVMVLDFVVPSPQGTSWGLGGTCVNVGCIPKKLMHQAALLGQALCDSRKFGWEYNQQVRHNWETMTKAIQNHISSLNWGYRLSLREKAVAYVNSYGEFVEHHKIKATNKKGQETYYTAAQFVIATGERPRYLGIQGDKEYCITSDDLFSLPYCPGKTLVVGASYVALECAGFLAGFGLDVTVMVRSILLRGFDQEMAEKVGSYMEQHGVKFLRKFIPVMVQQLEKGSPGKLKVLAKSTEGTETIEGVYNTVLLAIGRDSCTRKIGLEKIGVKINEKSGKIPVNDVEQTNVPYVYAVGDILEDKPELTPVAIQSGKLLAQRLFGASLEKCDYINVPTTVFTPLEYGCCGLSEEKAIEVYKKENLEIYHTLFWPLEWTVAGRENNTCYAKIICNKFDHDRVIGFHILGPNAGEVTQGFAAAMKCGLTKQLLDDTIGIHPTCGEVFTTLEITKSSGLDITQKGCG
Summary of the method: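 TrxR-only activity in HE buffer (100 mM HEPES pH 7.2, 5 mM EDTA) with 1.0 μM TrxR, 10 mM DTNB, 1 mM NADPH and inhibitor (final). Compound and enzyme added first, reaction started with NADPH/DTNB at 37 °C. OD 412 nm read every 10 s for initial linear rates. IC50 is 50% inhibition of thionitrobenzoate formation.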

Thioredoxin reductase 3 [2] = molecular target: T1, Thioredoxin reductase 3; test: Inhibition of thioredoxin reductase in the presence of thioredoxinand insulin
Summary of the method: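 Insulin reduction coupled to Trx/TrxR, final concentrations: 100 mM HEPES pH 7.2, 5 mM EDTA, 1 mM NADPH, 1.0 μM TrxR, 0.8 μM Trx, 2.5 mg/mL bovine insulin plus inhibitor. 30 min at 37 °C, stopped with 6 M guanidine HCl/50 mM Tris pH 8.0/10 mM DTNB, absorbance at 412 nm. IC50 for 50% inhibition of thionitrobenzoate formation.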

Structure (SMILES): OCC1O[C@@H]2O[C@@H]3C(C[Te]c4ccccc4)O[C@H](O[C@@H]4C(CO)O[C@H](O[C@@H]5C(CO)O[C@H](O[C@@H]6C(CO)O[C@@H](O[C@@H]7C(CO)O[C@H](O[C@@H]8C(CO)O[C@H](O[C@H]1C(O)C2O)C(O)C8O)C(O)C7O)C(O)C6O)C(O)C5O)C(O)C4O)C(O)C3O (some centres not stated)
- IC50 (Thioredoxin reductase 3 [1]): 17.8 µM
- IC50 (Thioredoxin reductase 3 [2]): 18 µM
